# Reference: ChEMBL document CHEMBL4118152, “Discovery of Potent and Selective Periphery-Restricted Quinazoline Inhibitors of the Cyclic Nucleotide Phosphodiesterase PDE1” (J Med Chem, 2018)
# Columns and labels:
# [1] = biological target: Urotensin-2 receptor (Homo sapiens) (UniProt Q9UKP6); assay: Inhibition of human urotensin-2 receptor at 10 uM relative to control
# [2] = biological target: Dual 3',5'-cyclic-AMP and -GMP phosphodiesterase 11A (Homo sapiens, UniProt Q9HCR9); assay: Inhibition of full length recombinant human PDE11A4 using 3',5'-[3H]cGMP as substrate after 30 mins by scintillation proximity assay
# Sequence of Dual 3',5'-cyclic-AMP and -GMP phosphodiesterase 11A (Q9HCR9 whole entry): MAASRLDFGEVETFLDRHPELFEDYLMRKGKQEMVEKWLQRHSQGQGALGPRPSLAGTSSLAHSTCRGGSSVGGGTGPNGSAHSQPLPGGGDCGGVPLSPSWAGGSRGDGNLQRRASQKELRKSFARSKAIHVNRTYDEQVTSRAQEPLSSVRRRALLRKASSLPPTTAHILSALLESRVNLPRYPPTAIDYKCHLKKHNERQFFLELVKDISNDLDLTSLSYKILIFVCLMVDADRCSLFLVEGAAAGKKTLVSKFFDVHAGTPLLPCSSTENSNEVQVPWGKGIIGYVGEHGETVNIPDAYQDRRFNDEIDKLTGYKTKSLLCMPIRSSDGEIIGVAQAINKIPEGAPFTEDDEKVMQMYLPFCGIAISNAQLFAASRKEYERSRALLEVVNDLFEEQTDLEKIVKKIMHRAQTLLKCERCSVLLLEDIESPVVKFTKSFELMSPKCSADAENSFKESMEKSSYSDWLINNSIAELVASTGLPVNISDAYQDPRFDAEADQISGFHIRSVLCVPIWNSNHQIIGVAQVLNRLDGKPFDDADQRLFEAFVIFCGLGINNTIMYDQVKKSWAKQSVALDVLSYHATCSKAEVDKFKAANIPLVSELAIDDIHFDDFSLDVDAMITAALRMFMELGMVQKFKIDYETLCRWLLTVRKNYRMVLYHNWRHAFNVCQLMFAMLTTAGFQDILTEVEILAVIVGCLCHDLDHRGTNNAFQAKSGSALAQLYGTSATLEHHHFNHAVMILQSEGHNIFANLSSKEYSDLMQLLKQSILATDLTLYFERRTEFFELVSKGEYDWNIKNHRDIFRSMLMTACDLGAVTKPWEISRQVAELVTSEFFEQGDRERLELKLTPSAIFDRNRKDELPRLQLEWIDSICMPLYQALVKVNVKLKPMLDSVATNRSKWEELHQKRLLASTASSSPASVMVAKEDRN
# Method in brief: (§1)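 Enzymes were human except PDE6A, which was bovine. Each was assayed with cAMP or cGMP substrate, as appropriate to the enzyme, at concentrations below 1/3 of Km. IC50 values are mean ± SEM from n = 3 or more.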
# [3] = biological target: Muscarinic acetylcholine receptor M5 (Homo sapiens) (UniProt P08912); assay: Inhibition of human muscarinic M5 receptor at 10 uM relative to control
# Sequence of Muscarinic acetylcholine receptor M5 (Homo sapiens) (P08912 whole entry): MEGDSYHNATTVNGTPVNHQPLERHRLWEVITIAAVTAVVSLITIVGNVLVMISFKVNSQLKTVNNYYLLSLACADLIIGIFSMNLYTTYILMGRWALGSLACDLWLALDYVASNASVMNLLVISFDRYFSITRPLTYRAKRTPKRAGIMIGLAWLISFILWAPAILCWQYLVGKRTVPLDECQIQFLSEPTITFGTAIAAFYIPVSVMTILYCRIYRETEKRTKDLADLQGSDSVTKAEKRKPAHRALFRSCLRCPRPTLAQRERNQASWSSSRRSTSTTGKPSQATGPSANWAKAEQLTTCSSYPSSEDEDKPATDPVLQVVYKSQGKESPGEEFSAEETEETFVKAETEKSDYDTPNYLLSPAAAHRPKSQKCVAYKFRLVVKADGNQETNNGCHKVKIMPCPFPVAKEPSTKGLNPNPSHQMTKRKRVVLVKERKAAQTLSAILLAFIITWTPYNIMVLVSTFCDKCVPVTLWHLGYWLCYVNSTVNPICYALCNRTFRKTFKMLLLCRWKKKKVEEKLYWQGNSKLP
# Rattus norvegicus [4] = organism: Rattus norvegicus; assay: Inhibition of rat brain GABA transporter assessed as [3H]GABA uptake at 10 uM after 30 mins by scintillation counting analysis relative to control
# [5] = biological target: High affinity cGMP-specific 3',5'-cyclic phosphodiesterase 9A (Homo sapiens, UniProt O76083); assay: Inhibition of full length recombinant human PDE9A1 using 3',5'-[3H]cGMP as substrate after 30 mins by scintillation proximity assay; method in brief: as §1
# Mus musculus = organism: Mus musculus; assay: Inhibition of mouse brain rolipram binding site assessed as [3H]rolipram uptake at 10 uM after 60 mins by scintillation counting analysis relative to control
# [6] = biological target: Voltage-dependent N-type calcium channel subunit alpha-1B (Rattus norvegicus) (UniProt Q02294); assay: Displacement of [125I]omega -conotoxin GVIA from rat brain N-type Calcium channel at 10 uM after 30 mins by scintillation counting analysis relative to control
# [7] = biological target: 3',5'-cyclic-AMP phosphodiesterase 7B (Homo sapiens, UniProt Q9NP56); assay: Inhibition of full length recombinant human PDE7B using 3',5'-[3H]cAMP as substrate after 30 mins by scintillation proximity assay; method in brief: as §1
# CYP2C19 = CYP2C19 (Homo sapiens, UniProt P33261); assay: Inhibition of human CYP2C19 at 10 uM relative to control; assay type: ADME
# [8] = biological target: Carbonic anhydrase 2 (Homo sapiens) (UniProt P00918); assay: Inhibition of human carbonic anhydrase 2 using 4-nitrophenyl acetate as substrate at 10 uM after 20 mins by spectrophotometric method relative to control
# [9] = biological target: Vascular endothelial growth factor receptor 1 (Homo sapiens) (UniProt P17948); assay: Inhibition of recombinant human VEGFR1 using Ulight-TK peptide as substrate at 10 uM after 15 mins in presence of ATP by LANCE method relative to control
# Sequence of Vascular endothelial growth factor receptor 1 (Homo sapiens) (P17948 whole entry): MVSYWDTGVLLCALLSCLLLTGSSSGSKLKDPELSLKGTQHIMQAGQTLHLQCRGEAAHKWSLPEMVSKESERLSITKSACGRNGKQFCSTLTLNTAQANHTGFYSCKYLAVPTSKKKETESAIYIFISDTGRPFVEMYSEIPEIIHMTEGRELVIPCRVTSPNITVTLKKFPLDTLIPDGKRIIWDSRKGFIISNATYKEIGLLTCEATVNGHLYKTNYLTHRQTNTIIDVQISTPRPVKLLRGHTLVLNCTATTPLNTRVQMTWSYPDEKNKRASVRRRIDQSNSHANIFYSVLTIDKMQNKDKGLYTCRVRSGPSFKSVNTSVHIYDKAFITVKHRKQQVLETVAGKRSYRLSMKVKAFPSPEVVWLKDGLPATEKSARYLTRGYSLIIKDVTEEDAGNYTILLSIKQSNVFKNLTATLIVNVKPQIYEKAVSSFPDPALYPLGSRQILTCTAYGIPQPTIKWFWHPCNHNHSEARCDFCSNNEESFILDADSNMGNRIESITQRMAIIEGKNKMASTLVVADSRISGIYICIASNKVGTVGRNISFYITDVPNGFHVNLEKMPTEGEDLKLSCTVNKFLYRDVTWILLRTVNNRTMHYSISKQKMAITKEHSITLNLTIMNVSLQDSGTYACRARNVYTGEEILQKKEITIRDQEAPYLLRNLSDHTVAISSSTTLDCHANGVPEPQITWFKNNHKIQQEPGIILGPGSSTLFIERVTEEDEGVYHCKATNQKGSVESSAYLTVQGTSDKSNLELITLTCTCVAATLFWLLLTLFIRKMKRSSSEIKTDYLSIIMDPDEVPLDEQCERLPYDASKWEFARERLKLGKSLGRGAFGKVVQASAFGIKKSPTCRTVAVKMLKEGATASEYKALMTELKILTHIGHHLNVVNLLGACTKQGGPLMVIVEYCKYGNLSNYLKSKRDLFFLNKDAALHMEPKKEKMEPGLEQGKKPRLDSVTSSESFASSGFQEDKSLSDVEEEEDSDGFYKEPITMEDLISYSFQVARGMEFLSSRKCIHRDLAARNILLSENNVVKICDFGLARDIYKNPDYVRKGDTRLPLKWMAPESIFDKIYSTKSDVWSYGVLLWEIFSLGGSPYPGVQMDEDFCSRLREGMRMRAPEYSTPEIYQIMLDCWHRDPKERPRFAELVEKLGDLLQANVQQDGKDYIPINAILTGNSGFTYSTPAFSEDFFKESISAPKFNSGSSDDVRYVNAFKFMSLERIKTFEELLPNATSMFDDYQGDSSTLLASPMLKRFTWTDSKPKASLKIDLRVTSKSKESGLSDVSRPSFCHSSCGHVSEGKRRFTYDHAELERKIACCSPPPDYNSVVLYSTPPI
# [10] = Fraction unbound in Wistar Hannover rat brain at 1 mg/kg, sc measured at 0.5 hrs post dose by LC-MS/MS analysis; assay type: ADME, organism-based; conditions: in vivo
# Homo sapiens [11] = organism: Homo sapiens; assay: Selectivity ratio of IC50 for full length recombinant human PDE7B to IC50 for full length recombinant human PDE1A
# Method in brief: (§2)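 IC50s were measured against recombinant PDEs, all human except PDE6A (bovine). Each enzyme was given its appropriate cAMP or cGMP substrate at below 1/3 of its Km. IC50s are the mean of n = 3 or more. The selectivity ratio is the IC50 for the other PDE divided by the IC50 for PDE1B1 or PDE1A.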
# [12] = Drug uptake in Wistar Hannover rat cerebrospinal fluid at 1 mg/kg, sc measured at 2 hrs post dose by LC-MS/MS analysis; assay type: ADME, organism-based; conditions: read-out: Drug uptake
# Method in brief: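 Rats were dosed subcutaneously at 1 mg/kg. CSF, plasma and brain were sampled at 0.5, 1, 2 and 4 h post dose and analysed for drug concentration. Values are means at each time point.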
# [13] = Ratio of drug uptake in cerebrospinal fluid to fraction unbound in plasma in Wistar Hannover rat at 1 mg/kg, sc measured at 0.5 hrs post dose by LC-MS/MS analysis; assay type: ADME, organism-based, CSF/Plasma; conditions: in vivo
# MAO-A = MAO-A (Homo sapiens, UniProt P21397); assay: Inhibition of human MAO-A at 10 uM relative to control
# Rattus norvegicus [14] = organism: Rattus norvegicus; assay: Inhibition of rat GABA-A receptor at 10 uM relative to control
# Homo sapiens [15] = organism: Homo sapiens; assay: Inhibition of human endothelin receptor at 10 uM relative to control
# [16] = biological target: Beta-2 adrenergic receptor (Homo sapiens) (UniProt P07550); assay: Inhibition of human beta 2 adrenergic receptor at 10 uM relative to control
# [17] = biological target: Type-1 angiotensin II receptor (Homo sapiens) (UniProt P30556); assay: Inhibition of human angiotensin 1 receptor at 10 uM relative to control
# [18] = Ratio of drug uptake in cerebrospinal fluid to fraction unbound in plasma in Wistar Hannover rat at 1 mg/kg, sc measured at 1 hr post dose by LC-MS/MS analysis; assay type: ADME, organism-based, CSF/Plasma; conditions: in vivo
# [19] = Fraction unbound in Wistar Hannover rat brain at 1 mg/kg, sc measured at 2 hrs post dose by LC-MS/MS analysis; assay type: ADME, organism-based; conditions: in vivo
# [20] = biological target: Adenosine receptor A1 (Homo sapiens) (UniProt P30542); assay: Inhibition of human adenosine A1 receptor at 10 uM relative to control
# [21] = biological target: Dual specificity calcium/calmodulin-dependent 3',5'-cyclic nucleotide phosphodiesterase 1B (Homo sapiens, UniProt Q01064); assay: Inhibition of full length recombinant human PDE1B1 using 3',5'-[3H]cAMP as substrate after 30 mins by scintillation proximity assay; method in brief: as §1
# Sequence of Dual specificity calcium/calmodulin-dependent 3',5'-cyclic nucleotide phosphodiesterase 1B (Q01064 whole entry): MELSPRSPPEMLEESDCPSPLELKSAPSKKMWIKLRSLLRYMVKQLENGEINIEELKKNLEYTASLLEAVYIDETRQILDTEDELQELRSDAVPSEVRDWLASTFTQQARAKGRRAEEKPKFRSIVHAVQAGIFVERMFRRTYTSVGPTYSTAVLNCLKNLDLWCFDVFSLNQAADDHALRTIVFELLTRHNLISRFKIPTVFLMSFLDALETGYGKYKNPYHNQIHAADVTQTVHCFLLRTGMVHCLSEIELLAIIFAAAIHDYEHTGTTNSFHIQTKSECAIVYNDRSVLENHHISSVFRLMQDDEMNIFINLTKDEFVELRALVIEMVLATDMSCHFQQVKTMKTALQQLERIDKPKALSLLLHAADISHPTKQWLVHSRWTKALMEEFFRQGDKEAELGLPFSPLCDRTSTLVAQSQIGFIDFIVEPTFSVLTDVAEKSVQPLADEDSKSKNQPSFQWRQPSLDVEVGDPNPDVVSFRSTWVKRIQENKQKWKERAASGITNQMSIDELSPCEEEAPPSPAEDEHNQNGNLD
# [22] = biological target: Glutamate receptor ionotropic, kainate (Rattus norvegicus) (UniProt P22756+Q01812+P42260+P42264+Q63273); assay: Inhibition of rat brain Glutamate receptor, ionotropic kainate assessed as [3H]kainic acid uptake at 10 uM after 60 mins by scintillation counting analysis relative to control
# [23] = biological target: Mu-type opioid receptor (Homo sapiens) (UniProt P35372); assay: Inhibition of human mu opioid receptor at 10 uM relative to control
# Sequence of Mu-type opioid receptor (Homo sapiens) (P35372 whole entry): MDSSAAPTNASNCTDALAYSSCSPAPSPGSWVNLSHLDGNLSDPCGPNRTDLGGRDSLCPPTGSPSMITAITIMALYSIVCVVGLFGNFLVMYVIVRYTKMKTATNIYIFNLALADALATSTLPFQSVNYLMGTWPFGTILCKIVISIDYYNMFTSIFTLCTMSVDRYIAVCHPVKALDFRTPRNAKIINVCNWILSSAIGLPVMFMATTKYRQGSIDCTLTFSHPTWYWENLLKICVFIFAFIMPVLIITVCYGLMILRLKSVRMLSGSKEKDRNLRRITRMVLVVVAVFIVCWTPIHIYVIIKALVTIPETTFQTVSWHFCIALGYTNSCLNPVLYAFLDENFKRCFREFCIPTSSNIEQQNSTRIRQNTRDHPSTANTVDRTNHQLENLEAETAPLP
# Homo sapiens [24] = organism: Homo sapiens; assay: Displacement of [125I]alpha -bungarotoxin from human nAChR (Muscle-Type) at 10 uM after 120 mins by scintillation counting analysis relative to control
# [25] = Selectivity ratio of IC50 for bovine retina PDE6A to IC50 for full length recombinant human PDE1A; method in brief: as §2
# [26] = biological target: Histamine H3 receptor (Homo sapiens) (UniProt Q9Y5N1); assay: Inhibition of human histamine H3 receptor at 10 uM relative to control
# [27] = biological target: cGMP-dependent 3',5'-cyclic phosphodiesterase (Homo sapiens, UniProt O00408); assay: Inhibition of full length recombinant human PDE2A1 using 3',5'-[3H]cGMP as substrate after 30 mins by scintillation proximity assay; method in brief: as §1
# Sequence of cGMP-dependent 3',5'-cyclic phosphodiesterase (O00408 whole entry): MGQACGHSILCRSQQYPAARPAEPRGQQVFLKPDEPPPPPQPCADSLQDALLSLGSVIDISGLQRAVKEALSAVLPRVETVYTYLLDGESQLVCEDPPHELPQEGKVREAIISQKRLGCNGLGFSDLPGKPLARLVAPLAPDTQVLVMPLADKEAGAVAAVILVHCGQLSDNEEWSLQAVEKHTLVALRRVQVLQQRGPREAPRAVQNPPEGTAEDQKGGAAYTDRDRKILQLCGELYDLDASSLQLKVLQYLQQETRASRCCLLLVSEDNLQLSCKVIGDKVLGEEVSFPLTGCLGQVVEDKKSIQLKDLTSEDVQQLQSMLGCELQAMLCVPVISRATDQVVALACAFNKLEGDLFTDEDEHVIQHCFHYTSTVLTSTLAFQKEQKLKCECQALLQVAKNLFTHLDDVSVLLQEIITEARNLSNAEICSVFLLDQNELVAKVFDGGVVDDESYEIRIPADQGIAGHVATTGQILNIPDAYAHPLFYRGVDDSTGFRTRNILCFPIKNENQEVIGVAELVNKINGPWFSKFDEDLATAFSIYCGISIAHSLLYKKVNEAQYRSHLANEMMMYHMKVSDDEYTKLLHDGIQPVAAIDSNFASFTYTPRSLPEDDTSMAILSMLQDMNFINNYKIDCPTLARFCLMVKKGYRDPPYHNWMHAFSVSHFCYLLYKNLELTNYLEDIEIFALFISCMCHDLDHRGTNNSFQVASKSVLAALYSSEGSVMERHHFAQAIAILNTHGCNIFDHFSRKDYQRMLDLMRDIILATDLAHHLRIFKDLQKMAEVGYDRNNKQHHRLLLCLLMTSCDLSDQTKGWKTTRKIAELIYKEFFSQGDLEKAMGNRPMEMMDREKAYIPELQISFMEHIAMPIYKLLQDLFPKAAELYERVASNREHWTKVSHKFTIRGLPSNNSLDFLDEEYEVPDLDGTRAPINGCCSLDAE
# [28] = biological target: 3',5'-cyclic-AMP phosphodiesterase 4D (Homo sapiens, UniProt Q08499); assay: Inhibition of full length recombinant human PDE4D3 using 3',5'-[3H]cAMP as substrate after 30 mins by scintillation proximity assay; method in brief: as §1
# [29] = biological target: Cannabinoid receptor 2 (Homo sapiens) (UniProt P34972); assay: Inhibition of human Cannabinoid CB2 receptor at 10 uM relative to control
# Sequence of Cannabinoid receptor 2 (Homo sapiens) (P34972 whole entry): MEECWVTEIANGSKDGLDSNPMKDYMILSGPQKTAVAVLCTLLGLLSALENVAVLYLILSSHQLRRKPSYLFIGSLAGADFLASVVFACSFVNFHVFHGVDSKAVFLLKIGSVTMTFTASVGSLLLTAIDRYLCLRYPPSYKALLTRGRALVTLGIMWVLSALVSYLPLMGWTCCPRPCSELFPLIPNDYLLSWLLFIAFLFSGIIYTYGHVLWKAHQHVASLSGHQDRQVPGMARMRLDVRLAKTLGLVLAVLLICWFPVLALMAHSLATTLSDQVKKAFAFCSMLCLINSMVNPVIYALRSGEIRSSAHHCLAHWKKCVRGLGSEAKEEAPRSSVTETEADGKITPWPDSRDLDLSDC
# [30] = biological target: 5-hydroxytryptamine receptor 2A (Homo sapiens) (UniProt P28223); assay: Inhibition of human 5-HT2A receptor at 10 uM relative to control
# Homo sapiens [31] = organism: Homo sapiens; assay: Selectivity ratio of IC50 for full length recombinant human PDE11A4 to IC50 for full length recombinant human PDE1B1; method in brief: as §2
compound,measurement,setting,value
COc1ccc2c(N[C@@H](C)Cc3cc(C)[nH]n3)ncnc2c1OC,inhibition,[1],< 50%
same,IC50,[2],34.7 µM
same,inhibition,[3],< 50%
same,inhibition,Rattus norvegicus [4],< 50%
same,IC50,[5],> 0.2 µM
same,inhibition,Mus musculus,< 50%
same,inhibition,[6],< 50%
same,IC50,[7],41.3 µM
same,inhibition at 10 µM,CYP2C19,< 50%
same,inhibition,[8],< 50%
same,inhibition,[9],< 50%
same,Drug uptake(free),[10],6 nM
same,Ratio IC50,Homo sapiens [11],983
same,concentration at 2 h,[12],8 nM
same,Ratio,[13],0.12 to 0.14
same,inhibition at 10 µM,MAO-A,< 50%
same,inhibition,Rattus norvegicus [14],< 50%
same,inhibition,Homo sapiens [15],< 50%
same,inhibition,[16],< 50%
same,inhibition,[17],< 50%
same,Ratio,[18],0.13
same,Drug uptake(free),[19],2 nM
same,inhibition,[20],< 50%
same,IC50,[21],0.0091 µM
same,inhibition,[22],< 50%
same,inhibition,[23],< 50%
same,inhibition,Homo sapiens [24],< 50%
same,Ratio IC50,[25],> 3380
same,inhibition,[26],< 50%
same,IC50,[27],47.6 µM
same,IC50,[28],26.3 µM
same,inhibition,[29],< 50%
same,inhibition,[30],< 50%
same,Ratio IC50,Homo sapiens [31],3740
